Reference: ChEMBL document CHEMBL3856209, “Novel pyrazolopyridine derivatives as potential angiogenesis inhibitors: Synthesis, biological evaluation and transcriptome-based mechanistic analysis” (Eur J Med Chem, 2016)
Active and inactive are the calls of the source.

Legend:
HUVEC [1] = assay: Effect on TUBB2B gene expression in serum-starved HUVEC after 6 hrs by microarray analysis relative to control; type: functional, Homo sapiens
HUVEC [2] = assay: Effect on FDPS gene expression in serum-starved HUVEC after 6 hrs by microarray analysis relative to control; type: functional, Homo sapiens
Method in brief: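 Serum-starved confluent HUVEC (primary, pooled from 3–5 donors, passage ≤4) treated with 2 μM test compound or DMSO vehicle (working dilutions ≤0.1% v/v) in presence of 2.5% FBS for 6 h or 24 h; total RNA hybridized to Illumina Human-HT12 arrays; background correction, vst, rsn normalization; moderated paired t-test versus DMSO, thresholds p < 0.05 and log2 fold change >|0.5|.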

HUVEC [3] = assay: Effect on TGFBI gene expression in serum-starved HUVEC after 24 hrs by microarray analysis relative to control; type: functional, Homo sapiens
HUVEC [4] = assay: Effect on NSDHL gene expression in serum-starved HUVEC after 24 hrs by microarray analysis relative to control; type: functional, Homo sapiens
[5] = Downregulation of CCNA2 gene expression in serum-starved HUVEC at 2 uM after 24 hrs by qRT-PCR analysis; type: functional, cell-based; settings: Homo sapiens
Method in brief: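 Serum-starved confluent HUVEC treated with 2 μM compound or vehicle in 2.5% FBS for 24 h. Total RNA isolated and qRT-PCR run in triplicate (95 °C 5 min; 40 cycles of 95 °C 5 s, 58 °C 20 s, 72 °C 5 s), normalized to RPS18S. Fold change vs control, n = 3.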

HUVEC [6] = assay: Effect on MIR181A2HG gene expression in serum-starved HUVEC after 6 hrs by microarray analysis relative to control; type: functional, Homo sapiens
Method in brief: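 Serum-starved confluent HUVEC (pooled from 3–5 donors, passage ≤4) were treated with 2 μM compound or vehicle in 2.5% FBS for 6 h or 24 h, and total RNA was isolated. Hybridization was on Illumina Human-HT12. Data were processed with bgAdjust, vst and rsn normalization. Changes versus DMSO were called by moderated paired t-test at p < 0.05 and |log2 fold change| > 0.5.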

HUVEC [7] = assay: Effect on KIF22 gene expression in serum-starved HUVEC after 24 hrs by microarray analysis relative to control; type: functional, Homo sapiens
Method in brief: (§1)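 Confluent, serum-starved HUVEC (pooled from 3–5 donors, passage ≤4) treated with 2 μM compound or vehicle with 2.5% FBS for 6 h or 24 h. Total RNA hybridized to Illumina Human-HT12 arrays. Data were background-corrected, vst-transformed and rsn-normalized. Hits called by moderated paired t-test versus DMSO-treated cells, p < 0.05 and log2 fold change >|0.5|.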

HUVEC [8] = assay: Effect on GANAB gene expression in serum-starved HUVEC after 6 hrs by microarray analysis relative to control; type: functional, Homo sapiens; method in brief: as §1
HUVEC [9] = assay: Effect on RHOB gene expression in serum-starved HUVEC after 24 hrs by microarray analysis relative to control; type: functional, Homo sapiens

In the case of `COc1ccc(Cn2nc(-c3ccccc3)c3cc(Nc4ccc(N5CCN(C)CC5)cc4)nc(N4CCN(C)CC4)c32)cc1`, the “fold change (FC)” value (HUVEC [1]) was 0.219, the “fold change (FC)” value (HUVEC [2]) was -0.059 and the log2FC (HUVEC [3]) was -0.9058. The log2FC (HUVEC [4]) was 1.1565 and the Activity [5] was “Active”.
In the case of `COc1ccc(Cn2nc(-c3ccccc3)c3cc(Nc4ccc(N5CCN(C)CC5)cc4)nc(N4CCNCC4)c32)cc1`, the log2FC (HUVEC [6]) was -0.0835, the log2FC (HUVEC [7]) was -0.5297 and the log2FC (HUVEC [8]) was -0.1113.
Compound `COc1ccc(Cn2nc(-c3ccccc3)c3cc(Cl)nc(N4CCNCC4)c32)cc1` has a log2FC (HUVEC [9]) of 0.5108.
